Assay results reported in ChEMBL document CHEMBL4732101, “Novel quinolone-based potent and selective HDAC6 inhibitors: Synthesis, molecular modeling studies and biological investigation” (Eur J Med Chem, 2021).

Assay: Inhibition of HDAC1/2/3/8 in human HCT-116 cells assessed as increase in H3K9/14 acetylation at 10 uM measured after 12 to 24 hrs by Western blot analysis relative to control
Type: cell-based
Conditions: hct-116, 10 µM, time 12-24 hrs
Method in brief: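 HCT-116 or U937 cells treated at 10 µM for 12 and 24 h. […] Western blot used 40 µg total protein or 5 µg acid-extracted histone. Blots probed for cleaved PARP, acetylated tubulin, H3K9/14ac and Hsp90(AcLys294), normalized to GAPDH or H4. Compared with control cells by one-way ANOVA and Dunnett's test.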

## CCN(CC)Cc1ccc(Cn2c(=O)c(OCc3ccc(C(=O)NO)cc3)c(-c3cccnc3)c3ccccc32)cc1
  fold change (FC): > 6
